The results in this text go back to ChEMBL document CHEMBL1127593, “14-epi stereoisomers of 25-hydroxy- and 1 alpha,25-dihydroxyvitamin D3: synthesis, isomerization to previtamins, and biological studies” (J Med Chem, 1994).

The nature of data set [1]: Compound was tested for the backward reaction of conversion of vitamin D to previtamin D. It counts as ADME. An outline of the steps: (§1)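 Vitamin/previtamin ratio read by 1H-NMR integration. Kinetics run in triplicate over 59.8–89.7 °C with Arrhenius treatment; 1α-hydroxy analogue run once at 80 °C. Equilibrium constant at 80 °C taken after prolonged heating from either isomer.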

The nature of data set [2]: Compound was tested for rate constant for the forward reaction of isomerization of previtamin D to vitamin D. It counts as ADME. An outline of the steps:
as §1

The nature of data set [3]: Compound was tested for rate constant for the transformation of vitamin to previtamin. It counts as ADME. An outline of the steps:
as §1

The nature of data set [4]: Keq (k1/1-k) for the transformation of vitamin D to previtamin D. It counts as ADME. The essentials: as §1
Data set [5] concerns vitamin D receptor (Gallus gallus). Description: Compound was evaluated for chick vitamin D receptor relative competitive induces (relative to alpha, 25-(OH2)-D3).
A short description of data set [6]: Compound was tested for the backward reaction of conversion of vitamin D to previtaminD. Format: ADME. An outline of the steps:
as §1

Each structure is given as a SMILES string.

In data set [1], `C=C1CC[C@H](O)C/C1=C/C=C1\CCC[C@@]2(C)[C@@H]1CC[C@@H]2[C@H](C)CCCC(C)(C)O` returned a k-1 of 0.000845 s⁻¹. In data set [2], this molecule came in with a k1 of 4.92e-05 s⁻¹. For the same molecule, the “Log A” value in data set [3] was 8.5 s-1. The same molecule showed a Keq in data set [4] of 0.058.

In data set [5], `CC1=C(/C=C\C2=CCC[C@@]3(C)[C@@H]2CC[C@@H]3[C@H](C)CCCC(C)(C)O)CC(O)CC1` (some centres undefined) showed an RCI of 0.011.

`CC1=C(/C=C\C2=CCC[C@@]3(C)[C@@H]2CC[C@@H]3[C@H](C)CCCC(C)(C)O)C[C@@H](O)C[C@@H]1O` had an RCI in data set [5] of 1.6.

For `C=C1CC[C@H](O)C/C1=C/C=C1\CCC[C@]2(C)[C@@H]([C@H](C)CCCC(C)(C)O)CC[C@@H]12` [CALCIFEDIOL ANHYDROUS], the k1 in data set [2] was 0.000502 s⁻¹. The molecule also displayed a k-1 in data set [6] of 0.000135 s⁻¹. Also, in data set [4], the Keq is on record as 3.8.

Consider `C=C1/C(=C\C=C2/CCC[C@]3(C)[C@@H]([C@H](C)CCCC(C)(C)O)CC[C@@H]23)C[C@@H](O)C[C@@H]1O` [CALCITRIOL], for which the k1 in data set [2] worked out at 0.000563 s⁻¹. This molecule showed a k-1 in data set [6] of 7.6e-05 s⁻¹. Besides, in data set [3], the “Log A” value was determined as 9.9 s-1. In data set [4], this molecule showed a Keq of 7.3.

With `C=C1CC[C@H](O)C/C1=C/C=C1\CCC[C@]2(C)[C@@H]([C@H](C)CCCC(C)C)CC[C@@H]12` [CHOLECALCIFEROL], the “Log A” value in data set [3] was 10.7 s-1.
